This note sets out measurements from PMC11166183 (Inorganic chemistry, 2024).

Read-outs that look alike come from different tables or passages of the source.

The subject of data set [1] is SK-MEL-28 cells. As to the kind of experiment: Dark cytotoxicity and photocytotoxicity in normoxia, resazurin cell viability. In kind it is cell-based, human. The method in brief: (§1)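 Cells adhered 3–5 h at 37°C, then were dosed at 1 nM to 300 μM. After a 13–22 h DLI, light plates received 100 J cm−2 of broadband visible (400–700 nm, 21 mW cm−2), green (523 nm) or red (633 nm, ±2.5 nm, 18 mW cm−2) light. Dark plates stayed incubated. Viability was read by resazurin after 24 h at 37°C. EC50 came from sigmoidal fits; PI = dark EC50/light EC50.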
(In general: The colour change of resazurin is a common sign of viable cells or microbes.)

In a further data set the test system is A549 cells. The data set is described as above. The data set is classed as cell-based, human. The method in brief:
as §1

Data set [2] is described as follows: Lipophilicity by shake-flask method. The data set is classed as physicochemical. The settings on record: chloride salts, 1-octanol / 10 mM phosphate buffer pH 7.4.
Data set [3] concerns SK-MEL-28 cells. Description: Dark cytotoxicity and photocytotoxicity in hypoxia. The data set is classed as cell-based, human. The note with it: hypoxia 1% O2, regardless of light treatment. The method in brief: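 Cells were moved to a 1% O2 chamber for 2–3 h after adhesion, then dosed (1 nM to 300 μM). After an 18 h DLI, dissolved O2 was checked by optical probe. Light plates were sealed with low-permeability film and illuminated outside the chamber (~1.5 h). All plates were then held in normoxia (37°C, 5% CO2) for 20–23 h before resazurin read-out. EC50 came from sigmoidal fits; PI = dark/light ratio. Each run was done in triplicate.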

Setting [4] is: any light condition (visible, 523 nm, 633 nm; 100 J cm−2), normoxia.
Where [5] appears, read: read-out: dark EC50, no light, normoxia.

One may read the EC50 as the concentration at which the effect is half-maximal. As for “rac-[Ru(4,4′-btfmb)2(IP-2T)](Cl)2 [Ru-2T]”, the “drop in activity with green light versus visible light” value with SK-MEL-28 cells [1] (523 nm vs visible, normoxia) amounted to 3 fold. Moreover, in the data set on SK-MEL-28 cells [1] (523 nm, 100 J cm−2, normoxia, representative replicate (repeat 0)), the “PI (dark EC50 / green EC50)” value is on record as 91. The EC50 with SK-MEL-28 cells [1] (read-out: green EC50, 523 nm, 100 J cm−2, normoxia, representative replicate (repeat 0)) was determined as 1900 nM; in the data set with A549 cells (read-out: visible EC50, visible light 400–700 nm, 100 J cm−2, normoxia), 1370 nM. The “enhancement in visible photocytotoxicity relative to Ru-1T” value with SK-MEL-28 cells [1] (visible light, normoxia) amounted to 36 fold. Besides, the “PI (dark EC50 / visible EC50)” value with A549 cells (visible light 400–700 nm, 100 J cm−2, normoxia) is recorded as 127. Moreover, the “log Do/w” value in data set [2] is recorded as “positive”.
“rac-[Ru(4,4′-btfmb)3](Cl)2 [[Ru(4,4′-btfmb)3]^2+, reference compound]”: the photocytotoxic activity entry in the data set on SK-MEL-28 cells [1] (setting [4]) and in the data set with A549 cells (setting [4]) was “inactive” each time. Moreover, the EC50 in the data set with SK-MEL-28 cells [1] (setting [5]) and with A549 cells (setting [5]) was above 300000 nM throughout. Moreover, the photocytotoxic effect entry in the data set with SK-MEL-28 cells [3] is reported as “no photocytotoxic effect”.
